T cell HTS: T cell immune modulation candidate. 2C CD8+ T cell-vesicle binding, flow cytometry; stronger effect = lower value. response (vesicle binding), % at 7 µM. 0.068% of 330,000 active. AID 2052;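 active = response, share of CD8 T cells binding vesicles, and their 90th percentile fluorescence all below set limits, cut at about 80% in these data, passing the limit was not always enough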;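 note: values below 100% mean blocked vesicle binding to the CD8+ T cells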
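Benchmarks: naked versus QL9-loaded vesicles / Assay system: purified 2C TCR transgenic mouse naive CD8+ T cells / Technique: high-throughput flow cytometry with anti-B7-1 and anti-CD8 staining / Timing: Cell–vesicle co-incubation 1.5 h at 37 °C, staining 20 min on ice / Read-out: percent CD8+ FL2 mean versus row control / Probe or stimulus: QL9-loaded Drosophila micro-vesicles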
MC4R antag cAMP: human MC4R antagonism in cAMP assay. P32245. MC4R-expressing cells, MTII-stimulated cAMP, LANCE TR-FRET. inhibition, % at 6.5 µM. 0.48% of 360,000 active. AID 540295;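 active = inhibition above its plate's cutoff, the mean of tested wells on that plate plus 3 SD, cut at about 29% in these data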;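 note: 0% = Melanotan II alone and 100% = Melanotan II plus saturating MCL0020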
Target sequence (P32245 whole entry, looked up): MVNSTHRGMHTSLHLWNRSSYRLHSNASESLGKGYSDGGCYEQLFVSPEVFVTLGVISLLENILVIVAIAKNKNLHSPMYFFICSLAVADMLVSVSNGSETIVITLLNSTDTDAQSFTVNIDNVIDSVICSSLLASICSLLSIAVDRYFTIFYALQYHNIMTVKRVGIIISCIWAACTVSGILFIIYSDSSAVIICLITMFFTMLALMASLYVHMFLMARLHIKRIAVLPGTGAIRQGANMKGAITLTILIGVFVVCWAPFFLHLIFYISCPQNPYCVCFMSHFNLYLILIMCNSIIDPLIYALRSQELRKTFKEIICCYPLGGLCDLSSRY
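System: U2OS-MC4R stable cell line; Technique: Eu-cAMP/anti-cAMP TR-FRET, emission 671 nm; Repeats: single well per compound; Also added: Melanotan II; Dosing: one concentration, 6.5 µM nominal; Schedule: 30-min compound, 1-h challenge, 1-h detection, room temperature.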
EP2 antag: blocks the human prostaglandin E2 receptor EP2. 0.52% of 260,000 active. AID 1422. inhibition, % at 25 µM. C6 glioma cells expressing human EP2, cAMP TR-FRET; cells stimulated with saturating PGE2. P43116;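 active = percent inhibition above 40 after rounding to a whole number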;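 note: rat C6 glioma host cells with rolipram phosphodiesterase inhibitor present; the protocol text gives 20 µM as final concentration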
Target sequence (P43116 whole entry, looked up): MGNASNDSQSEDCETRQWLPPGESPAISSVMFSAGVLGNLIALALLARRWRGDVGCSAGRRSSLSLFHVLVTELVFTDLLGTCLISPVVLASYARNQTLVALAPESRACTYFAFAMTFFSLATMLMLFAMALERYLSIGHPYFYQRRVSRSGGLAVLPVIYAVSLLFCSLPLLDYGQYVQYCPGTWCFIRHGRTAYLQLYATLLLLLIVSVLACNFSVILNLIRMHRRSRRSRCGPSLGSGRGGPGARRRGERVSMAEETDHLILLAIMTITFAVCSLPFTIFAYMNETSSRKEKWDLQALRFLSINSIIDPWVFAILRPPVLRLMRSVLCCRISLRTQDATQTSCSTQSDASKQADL
MC4R barr agon: activates human MC4R beta-arrestin recruitment | 0.98% of 360,000 active | U2OS MC4R beta-arrestin complementation, luminescence; percent of melanotan II response, DMSO zero | activation, % at 8.9 µM | P32245;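 active = activation above a per-plate cutoff, the mean activation of sample wells on that plate plus 3 SD, cut at about 8% in these data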
EP2 mod: modulates human prostaglandin E2 receptor EP2 signaling; P43116; EP2-expressing cells, cAMP HTRF FRET, PGE2 co-stimulation; induction, % at 25 µM; 0.83% of 260,000 active;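 active = compounds whose cAMP rise, as percent of the full-agonist control response, exceeds 60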;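 note: rat C6 glioma line stably carrying human EP2 under a CMV promoter; the protocol text gives 20 µM as final concentration; 100% = response of wells given 1 µM PGE2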
Exocytosis inh: blocks lytic granule exocytosis; TALL-104 LAMP-1 surface exposure, flow cytometry; cells stimulated with thapsigargin and PMA; inhibition, % at 10 µM; 0.66% of 360,000 active; AID 651702;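 active = inhibition above about 55%, limit read from the data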
MC4R barr conf: human MC4R beta-arrestin agonism confirmation; U2OS MC4R beta-arrestin recruitment, luminescence; scaled DMSO 0%, Melanotan II 100%; 31% of 2,400 active; shares compounds with MC4R barr agon; activation, % at 8.9 µM; AID 602192;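 active = mean activation across replicates above the hit cutoff set in the earlier primary screen, cut at about 8% in these data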
MOR DOR agonist: OPRM1-OPRD1 heterodimer agonism counter-screen; shares compounds with MC4R barr agon; U2OS PathHunter beta-arrestin, beta-gal luminescence; percent of deltorphin B response, DMSO zero; activation, % at 9.2 µM; 5.8% of 2,400 active; AID 602194;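 active = mean activation across replicates exceeds the hit threshold derived in the earlier primary screen, cut at about 18% in these data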;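 note: 100% = deltorphin B at 0.9 µM final and 0% = DMSO alone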
* hit, by the source's call; i = inactive; ? = inconclusive; / = no result given. Rows were chosen to be rich in hits. Some 2.6% of all compounds tested hit in one or more screens of this group.

SMILES	T cell HTS	MC4R antag cAMP	EP2 antag	MC4R barr agon	EP2 mod	Exocytosis inh	MC4R barr conf	MOR DOR agonist
CC(NC(=O)CC(c1ccccc1)c1cc(Cl)ccc1O)c1ccccc1 (stereo not drawn)	217	1	5	1	-44	-4	/	/
O=S(=O)(N(Cc1ccccc1)[C@H](CO)Cc1ccccc1)N(Cc1ccccc1)[C@H](CO)Cc1ccccc1	603	14	/	28*	/	0	7	6
O=C(Nc1cccc(-c2nc3cccnc3s2)c1)c1ccco1	288	-2	10	0	1	-2	/	/
O=C(O)c1ccc(S(=O)(=O)NC2CCCCCC2)cc1	355	14	/	-1	/	-3	/	/
O=C(CN1C(=O)COc2ccc(S(=O)(=O)N3CCCCC3)cc21)NCc1ccccc1Cl	317	2	/	-3	/	2	/	/
COc1ccc(NC(=O)c2ccc(C)cc2Cl)c([N+](=O)[O-])c1	178	0	20	2	-37	0	/	/
Cc1ccc([N+](=O)[O-])cc1NC(=S)NC(=O)c1c(Cl)cnn1C	/	21	/	18*	/	-4	0	4
CCCCOc1ccc(C(=O)NCC(=O)NCCOc2ccccc2)cc1	269	-2	/	-2	/	-7	/	/
COc1cccc(OC)c1C(=O)Nc1nc(COc2ccccc2)cs1	218	-1	4	12*	-35	4	0	3
COc1ccc(/C=C2/SC(=S)N(CCCC(=O)Nc3ccc(O)cc3)C2=O)cc1	73	5	18	12*	-94	26	7	4
CCOc1ccc2[nH]c(=O)c(CN(CC3CCCO3)C(=S)NCC3CCCO3)cc2c1 (stereo not drawn)	/	/	27	/	18	/	/	/
CC(=O)Nc1cc(-c2cccc(C(=O)NCCO)c2)cn2c(-c3ccc(F)cc3)cnc12	/	23	/	3	/	-1	/	/
Cc1[nH]nc(N=CC2=C(O)CC(C)(C)CC2=O)c1-c1ccc(Cl)cc1	257	2	3	8	31	-3	/	/
O=C(CNC(=O)c1ccncc1)N/N=C/c1ccc(Br)cc1	824	13	6	-1	-13	0	/	/
Cc1ccc(S(=O)(=O)N2CCCC2C(=O)OCc2nc3ccccc3s2)cc1 (stereo not drawn)	415	14	6	1	-10	-1	/	/
Cc1ccccc1NC(=O)CN1C(=O)NC2(CCc3ccccc32)C1=O (stereo not drawn)	122	6	/	-1	/	18	/	/
COc1ccc(CCC(=O)N2CCCC(Nc3ccc(OC)cc3)C2)cc1 (stereo not drawn)	664	16	/	3	/	13	/	/
O=C(COc1ccccc1Cl)NNC(=O)C1CCCO1 (stereo not drawn)	366	1	11	0	10	-3	/	/
CC(=O)Nc1cc(-c2ccc(N)cc2)cn2c(-c3cccc(C(F)(F)F)c3)cnc12	/	17	/	11*	/	0	12*	3
Cc1ccc(C(=O)Nc2nc(C(N)Cc3ccc(C(F)(F)F)cc3)cs2)cc1 (stereo not drawn)	/	8	/	11*	/	?	24*	11
CCOC(=O)CSc1c(-c2ccc(Cl)cc2)[nH]c2ccccc12	198	12	6	11*	17	1	4	14
COc1cccc(CN(C)Cc2nc(C3CC3)no2)c1	276	2	6	0	6	-6	/	/
CCc1nonc1NC(=O)c1oc2cc(C)c(C)cc2c1C	474	1	/	12*	/	-3	2	6
COCc1nnc(NC(=O)C23CC4CC(CC(C4)C2)C3)s1	/	4	/	0	/	4	/	/
CC(=O)Nc1cc(-c2ccc(C(=O)NC3CC3)cc2)cn2c(-c3cccc(C(C)=O)c3)cnc12	/	12	/	16*	/	-2	18*	3
SMILES	T cell HTS	MC4R antag cAMP	EP2 antag	MC4R barr agon	EP2 mod	Exocytosis inh	MC4R barr conf	MOR DOR agonist
COc1ccc(COc2ccsc2C(=O)Nc2ccc(Cl)c(Cl)c2)cc1	/	-6	9	12*	37	3	25*	3
NCCCC[C@H]1CNC(=O)C(=O)N1CCc1cccc(F)c1	175	-4	18	-3	25	-5	/	/
CCOc1ccccc1NC(=S)NC(=O)CCCOc1ccc(Cl)cc1Cl	243	5	8	0	2	1	/	/
COc1ccc(N2CC(O)=C(c3nc(-c4ccccc4)cs3)C2=N)cc1	373	8	14	19*	-42	-2	8	4
O=C(CCC(=O)Nc1ccc(F)cc1)N/N=C/c1cc([N+](=O)[O-])ccc1O	177	0	-1	-1	-16	4	/	/
COc1ccccc1-c1cc(NC(C)=O)c2ncc(-c3cccc(C(C)=O)c3)n2c1	/	-17	/	11*	/	11	18*	4
CCC(C)Sc1ccc(-c2nc3ccc(C)cn3c2NCc2ccccc2)cc1 (stereo not drawn)	179	10	/	12*	/	1	5	8
CC(=O)Nc1cc(-c2ccc(CO)cc2)cn2c(-c3cccc(C(F)(F)F)c3)cnc12	/	9	/	19*	/	-1	20*	3
O=C(CCn1ncc2ccccc21)NC1(c2cccc(F)c2)CCCC1	/	/	3	/	27	/	/	/
CC(=O)Nc1cc(-c2ccc(N)nc2)cn2c(-c3cccc(C(F)(F)F)c3)cnc12	/	1	/	19*	/	2	9.8*	3
COc1ccc(-c2cc(NC=O)c3ncc(-c4cccc(C(F)(F)F)c4)n3c2)cc1OC	/	-9	/	36*	/	4	27*	6
COc1ccc(/C=N/NC(=O)Nc2cccc3nsnc23)cc1OC	188	1	10	11*	-22	2	1	12
CC(=O)c1nn(-c2cccc(C)c2)cc1C(=O)c1cccc(Br)c1	432	-4	/	12*	/	-9	3	4
Cc1nnn(-c2nonc2N)c1C(=O)N/N=C/c1ccccc1O	305	7	9	10*	-14	2	1	4
COc1ccc(OCC(=O)Nc2ccccc2N2CCN(C(=O)C(C)C)CC2)cc1	/	/	10	/	10	/	/	/
O=c1c2cnn(-c3ccc(F)cc3)c2ncn1Cc1ccccc1	314	3	14	14*	-4	12	0	4
CCCCn1c(SCC(=O)NCc2ccco2)nc2c(sc3ccccc32)c1=O	397	-2	3	4	2	0	/	/
COCCn1c(SCC(=O)c2ccccc2)nc2ccccc2c1=O	220	-3	4	1	-45	-1	/	/
CCOc1ccc(-c2nnc3sc(COc4ccc(Cl)cc4)nn23)cc1	225	-1	12	0	-28	-3	/	/

Screens (PubChem)
